Experimental data gathered from unrelated publications.
Compare with care: the assays were run in different laboratories.
Target: Serine/threonine-protein kinase RIO3 (RIOK3, Homo sapiens, UniProt O14730)
Residues used in one study (O14730 1-519): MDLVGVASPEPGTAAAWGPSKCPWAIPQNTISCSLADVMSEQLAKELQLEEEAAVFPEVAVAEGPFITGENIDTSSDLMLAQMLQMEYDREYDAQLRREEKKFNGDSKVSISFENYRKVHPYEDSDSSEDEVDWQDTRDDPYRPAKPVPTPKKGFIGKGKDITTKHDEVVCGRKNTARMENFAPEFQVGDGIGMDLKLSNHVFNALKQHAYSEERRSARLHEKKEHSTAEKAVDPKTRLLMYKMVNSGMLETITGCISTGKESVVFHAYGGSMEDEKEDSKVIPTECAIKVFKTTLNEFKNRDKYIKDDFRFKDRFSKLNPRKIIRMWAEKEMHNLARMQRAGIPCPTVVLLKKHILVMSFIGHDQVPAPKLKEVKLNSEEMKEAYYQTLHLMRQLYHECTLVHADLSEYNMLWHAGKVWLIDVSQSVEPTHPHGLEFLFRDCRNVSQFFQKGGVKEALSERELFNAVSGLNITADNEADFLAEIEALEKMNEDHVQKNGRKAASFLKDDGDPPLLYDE

SMILES | test | setting | remaining binding [%]
C[C@H]1CCN(c2nccc(-c3cnn4ncccc34)n2)C1 | binding | 1 µM | 100
COc1ccc2c(O[C@@H]3C[C@H]4C(=O)N[C@]5(C(=O)O)CC5/C=C\CCCCC[C@H](NC(=O)OC5CCCC5)C(=O)N4C3)cc(-c3csc(NC(=O)C(C)C)n3)nc2c1C (stereo partly shown) | cell-free assay, competition with immobilised ligand | 1 µM | 100
O=C(NCCCN1CCOCC1)c1ccc(Nc2nccc(-c3cc4ccccc4s3)n2)cc1 | binding, competition with immobilised ligand | 1 µM | 1.7
FC(F)(F)Oc1cccc(-c2cnc3ccc(-c4ccncc4)nn23)c1 | binding, competition with immobilised ligand | 5 µM | 16
N[C@@H]1CCN(c2nccc(-c3cnn4ncccc34)n2)C1 | binding | 1 µM | 100
Cc1cc(NC(=O)c2cccc(S(F)(F)(F)(F)F)c2)cc(-n2ccn3nc(-c4cccnc4)cc23)c1 | cell-free assay, competition with immobilised ligand | 1 µM | 85.9
CN(CCCC(F)(F)F)c1nccc(-c2cnn3ncccc23)n1 | binding | 1 µM | 100
COc1cnc(Nc2cccc(S(N)(=O)=O)c2)nc1N1CCN(c2ccccc2)C(=O)C1 | binding, competition with immobilised ligand | 1 µM | 57
CC(C)(O)c1cncc(-c2nc3ccc(F)cc3n2C2CC2)c1 | cell-free assay, competition with immobilised ligand | 1 µM | 100
Nc1ncc2c(n1)-c1c([nH]c3ccc(C#CC4CC4)cc13)CCCC2 | binding, competition with immobilised ligand | 1 µM | 75
CNC(=O)c1ccc(Nc2ncc(C(F)(F)F)c(NCc3nccnc3N(C)S(C)(=O)=O)n2)cc1 | cell-free assay, competition with immobilised ligand | 0.1 µM | 55
c1cncc(-c2cccc(Nc3nccc(NC4CCCCC4)n3)c2)c1 | binding, competition with immobilised ligand | 10 µM | 80
O=C(NCCCN1CCOCC1)c1ccc(Nc2ncc(Cl)c(-c3ccc(Cl)s3)n2)cc1 | binding, competition with immobilised ligand | 1 µM | 0.4
CNC(=O)[C@@H]1CC[C@@H](n2c(-c3ccc4cnccc4c3)nc3ccc(C(=O)NCc4cccc(C(N)=O)c4)cc32)C1 | binding, competition with immobilised ligand | 1 µM | 88
CN(c1nccc(-c2cnn3ncccc23)n1)C1CC1 | binding | 1 µM | 100
CCCOc1ccc([C@@H]2[C@@H](C(=O)O)[C@H](c3ccc4c(c3)OCO4)CN2CC(=O)Nc2c(CC)cccc2CC)cc1 | cell-free assay, competition with immobilised ligand | 1 µM | 100
CN(C)c1nccc(-c2cnn3ncccc23)n1 | binding | 1 µM | 100
Cc1cnc(Nc2ccc(C(=O)N3CCC(N4CCCC4)CC3)cc2)nc1-c1cc2ccccc2s1 | binding, competition with immobilised ligand | 1 µM | 0.3
c1cnn2ncc(-c3ccnc(N4CCC45COC5)n3)c2c1 | binding | 1 µM | 93
CO[C@@H](C)c1c(Nc2ccc([C@H](N(C)C(=O)C3CCS(=O)(=O)CC3)C(F)(F)F)cc2)cnc2cc(Cl)nn12 | cell-free assay, competition with immobilised ligand | 1 µM | 82
COc1ccnn2ncc(-c3ccnc(N(C)C)n3)c12 | binding | 1 µM | 100
O=C(Nc1c[nH]nc1C(=O)NC1CCNCC1)c1cc(F)cc(F)c1 | binding, competition with immobilised ligand | 1 µM | 100
